Screens as filed in PubChem BioAssay.
NR2E3 ag-1: activates human NR2E3 receptor. Q9Y5X4. CHO-S Gal4-NCOR/VP16-NR2E3 two-hybrid, luciferase. inhibition of corepressor binding, % at 3.98 µM. 0.35% of 360,000 active. AID 602229;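 active means inhibition above the mean of all tested compounds plus 3 SD, cut at about 70% in these data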;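 further: higher means lower luciferase signal from less NR2E3 corepressor binding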
Target sequence (Q9Y5X4 whole entry, looked up, the tested form may be a part): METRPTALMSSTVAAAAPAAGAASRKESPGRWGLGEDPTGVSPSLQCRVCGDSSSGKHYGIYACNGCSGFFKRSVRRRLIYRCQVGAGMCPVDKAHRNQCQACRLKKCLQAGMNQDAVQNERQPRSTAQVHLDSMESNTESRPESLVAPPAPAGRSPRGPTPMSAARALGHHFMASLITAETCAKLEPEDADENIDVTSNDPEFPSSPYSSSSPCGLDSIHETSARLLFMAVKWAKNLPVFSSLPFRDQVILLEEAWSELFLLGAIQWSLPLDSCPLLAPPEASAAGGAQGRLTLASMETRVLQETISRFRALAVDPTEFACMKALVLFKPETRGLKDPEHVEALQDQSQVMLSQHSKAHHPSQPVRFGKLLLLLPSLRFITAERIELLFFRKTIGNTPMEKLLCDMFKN
HIV Env fusion: blocks HIV Env-driven cell-cell fusion; inhibition, % at 12.3 µM; HeLa-JRFL Env/CEM21 cell fusion, luciferase; 1.1% of 360,000 active;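 active means mean replicate inhibition score of at least 50 and every replicate individually at or above 50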
V-ATPase pHluor: yeast V-ATPase proton transport regulation by pHLuorin | S. cerevisiae, pHLuorin cytosolic pH fluorescence | 0.37% of 350,000 active | response, % at 10 µM | AID 504577; in the data active means response mostly above about 7.3%, no sharp cut-off; inactive means mostly below about 5.4%; further: actives read high
FXN GAA850 act: activators of GAA850 frataxin (FXN) promoter | activation, % at 6 µM | 0.56% of 360,000 active | HEK293 lucGAA850 FXN promoter luciferase reporter, 24 h; percent of 10 µM SAHA response;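 active means activation above the average of all compounds screened plus 3 SD, cutoff fixed separately per campaign, cut at about 7.5% in these data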
NR2E3 ag-2: activates human photoreceptor nuclear receptor NR2E3 | GST-NR2E3/biotin-RetCOR TR-FRET, 1536-well | AID 2300 | Q9Y5X4 | inhibition of corepressor binding, % at 4.78 µM | 0.12% of 320,000 active;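 active means percent inhibition above the cutoff of mean plus 3 SD of all tested compounds, set per screening campaign, cut at about 20% in these data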
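Test system – NR2E3–RetCOR corepressor complex · Quantity – NR2E3 fusion 1.35 nM · Buffer or medium – Tris pH 7.5 · Incubation – Compound–protein incubation for 5 h at 4 °C · Technique – TR-FRET, Eu(K)-anti-GST donor, streptavidin-D2 acceptor, ex 340, em 617/671 nm · Evaluation – percent inhibition of 671/617 nm emission ratio versus biotin and DMSO controls · Plate – 1536-well format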
GalR3 antag: blocks the human galanin receptor 3; O60755; HEK293 GalR3-CNG cAMP membrane potential fluorescence; galR3 body fused to GalR1 C-terminus; inhibition, % at 3 µM; 0.44% of 360,000 active; AID 651719;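 active means inhibition above the screen-wide average plus 3 SD, cut at about 13% in these data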;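 further: forskolin and galanin both at EC90 stimulate the cells; cAMP rise reported by CNG channel membrane potential dye signal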
NR2E3 ag conf: confirmation of human NR2E3 agonists; AID 624378; inhibition, % at 3.98 µM; 51% of 2,300 active; CHO-S mammalian two-hybrid NR2E3-NCOR, luciferase luminescence; shares compounds with NR2E3 ag-1;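 active means average inhibition above a cutoff equal to the mean inhibition of all tested compounds plus one SD, cut at about 70% in these data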
GAL4-VP16 luc: reduces GAL4-VP16 reporter signal in NR2E3 counterscreen | shares compounds with NR2E3 ag-1 | CHO-S GAL4-VP16 luciferase reporter, luminescence | inhibition, % at 3.98 µM | 29% of 2,300 active | AID 624379;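 active means mean inhibition above a cutoff equal to the average over all tested compounds plus one standard deviation, cut at about 70% in these data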;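 further: luciferase from a UAS reporter driven by GAL4-VP16 transactivation; higher means less reporter light so more repression of VP16 activity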
Numbers stand for hits; n = inactive; u = inconclusive; x = no result shown. Sampled rows, rich in hits. Any-hit rate of the full collection: about 2.2%.

SMILES | NR2E3 ag-1 | HIV Env fusion | V-ATPase pHluor | FXN GAA850 act | NR2E3 ag-2 | GalR3 antag | NR2E3 ag conf | GAL4-VP16 luc
CCN(CC)CCNC(=O)C(=O)Nc1cc2c3c(c1)CCC(=O)N3CCC2 | 75.1 | n | n | n | n | n | n | n
Cn1c2ccccc2c2nnc(SCC(=O)Nc3ccccc3F)nc21 | n | n | n | n | n | n | x | x
Cc1ccc2nc(-c3ccccn3)c(Nc3ccccc3C)n2c1 | 94 | n | n | n | n | n | n | n
Cc1nn(C(C)(C)C)c(C)c1/C=N/OC(=O)Nc1ccc(Cl)c(Cl)c1 | 92 | 65 | n | n | n | n | n | 96
COc1cccc(COc2ccccc2C2Nc3ccc(Br)cc3C(=O)N2NC(=O)c2ccncc2)c1 (stereo not given) | n | x | n | n | n | n | n | n
COCCN(C(=O)COC(=O)CCOc1ccccc1)c1c(N)n(Cc2ccccc2)c(=O)[nH]c1=O | n | n | n | n | n | x | x | x
CC(C)(C)c1ccc(-n2ncc3c2CCCC3NC(=O)CCN2CCCCC2=O)cc1 (stereo not given) | n | n | n | n | n | n | n | n
C[C@@H]1CCCCO[C@H](CN(C)C(=O)CCC(F)(F)F)[C@H](C)CN([C@@H](C)CO)C(=O)c2cc(NS(C)(=O)=O)ccc2O1 | x | n | x | x | x | x | x | x
COc1ccc2c(c1)[nH]c1c(N3CCN(Cc4ccc5c(c4)OCO5)CC3)ncnc12 | 92 | 97 | n | n | n | n | 97 | 86
Cn1c(=S)[nH]c2ccccc21 | n | n | n | n | n | n | x | x
COc1ccc(CNC(=O)c2cccc3c(-c4ccc(F)c(F)c4)coc23)cc1OC | n | x | x | n | x | x | 80 | n
COc1ccc(NC(=O)N2CCC3(CC2)CN(C(C)=O)[C@H](CO)c2[nH]c4cc(OC)ccc4c23)cc1 | x | n | x | x | x | x | x | x
CC1CC(C)C(=O)C(C(CC2CC(=O)NC(=O)C2)OC(=O)CC(=O)c2ccccc2)C1 (stereo not given) | 90 | u | n | n | x | n | 99 | 88
CC(C)CNc1ncnc2c1ncn2[C@H]1CN(Cc2ccncc2)C[C@@H](CO)O1 | n | n | x | n | x | n | x | x
COc1ccc(-c2cc(=O)c3cc(OC)ccc3[nH]2)cc1 | n | x | n | n | n | x | x | x
c1ccc2c(c1)oc1c(Nc3ccc4c(c3)OCO4)ncnc12 | n | x | n | n | n | n | x | x
CC(C)Nc1ncnc2c1ncn2[C@H]1CN(Cc2ccc(-c3ccccc3)cc2)C[C@@H](CO)O1 | 72.8 | n | x | n | x | n | n | n
O=C(C[C@H]1CC[C@H]2[C@@H](COC[C@H](O)CN2Cc2cc(F)cc(F)c2)O1)NC1CCCC1 | x | n | x | x | x | x | x | x
O=C(c1cccnc1)N1CCN(Cc2cccc(F)c2)CC1 | n | x | n | n | n | n | x | x
COc1ccccc1N=Nc1nc(-c2ccccc2)c(-c2ccccc2)[nH]1 | n | n | n | n | n | n | x | x
O=C(C[C@@H]1CC[C@H](NS(=O)(=O)c2ccc(F)cc2)[C@H](CO)O1)N1CCc2ccccc2C1 | x | n | x | x | x | x | x | x
CNc1nc(NCc2cccc(OC)c2)c2sccc2n1 | n | x | x | n | x | n | x | x
CC(=O)NC(=C(Cl)Cl)S(=O)(=O)c1ccccc1 | n | n | n | n | n | n | n | n
COc1ccc(S(=O)(=O)N(C)C[C@@H]2OCCCC[C@@H](C)Oc3ccc(NS(=O)(=O)c4ccc(C)cc4)cc3C(=O)N([C@H](C)CO)C[C@@H]2C)cc1 | x | n | x | x | x | x | x | x
CC1CCCCN1S(=O)(=O)c1ccc(N(C(=O)c2cnccn2)C(C(=O)NC2CCCCC2)c2cccs2)cc1 (stereo not given) | n | n | n | n | n | n | n | n
CCOC(=O)C1=C(C)Nc2ccccc2S1 | n | n | n | n | n | n | x | x
Fc1ccc2cnc(-c3ccccc3)c(-c3cc(C(F)(F)F)cc(C(F)(F)F)c3)c2c1 | n | n | n | n | x | n | x | x
Cc1noc(C)c1S(=O)(=O)N(C)C[C@@H]1OCCCC[C@H](C)Oc2ccc(NS(=O)(=O)c3cccs3)cc2C(=O)N([C@H](C)CO)C[C@@H]1C | x | n | x | x | x | x | x | x
N#CC(=C(O)CN1CCN(c2ccccc2F)CC1)c1nc(-c2ccccc2)cs1 | n | n | n | n | x | n | n | n
